The values that follow come from ChEMBL document CHEMBL1156764, “Structure-based design of pteridine reductase inhibitors targeting African sleeping sickness and the leishmaniases” (J Med Chem, 2010).

Bounds are passed on as bounds.

For one test, the target named is T1, Pteridine reductase 1 (Leishmania major, UniProt Q01782).
T1 sequence (Q01782 whole entry): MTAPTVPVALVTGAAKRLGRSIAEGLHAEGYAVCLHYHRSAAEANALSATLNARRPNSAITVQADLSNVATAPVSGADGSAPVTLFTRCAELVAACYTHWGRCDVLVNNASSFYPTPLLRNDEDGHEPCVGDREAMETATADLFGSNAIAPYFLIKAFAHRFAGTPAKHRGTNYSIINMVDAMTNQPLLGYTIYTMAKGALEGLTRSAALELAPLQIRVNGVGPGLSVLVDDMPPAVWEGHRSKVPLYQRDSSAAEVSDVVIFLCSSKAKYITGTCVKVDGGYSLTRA
In words: Inhibition of Leishmania major recombinant PTR1. The gist of the method:
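Recombinant L. major PTR1, stored at 15 mg mL^-1 (stock) in 50 mM Tris-HCl, 250 mM NaCl, 20% glycerol, pH 7.5. Substrate was H2B, with a 10 mM stock in 0.1 M NaOH. Compound stocks were 100 mM in DMSO. IC50 came from dose–response fits corrected with Morrison's tight-binding equation. Ki was calculated from IC50 using the competitive-inhibition equation.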

A short description of test [1]: Inhibition of Trypanosoma brucei recombinant PTR1. In short, it runs like this: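 Recombinant enzyme stored at 15 mg mL^-1 in 50 mM Tris-HCl, 250 mM NaCl, 20% glycerol, pH 7.5. Substrate was H2B, prepared as a 10 mM stock in 0.1 M NaOH. Compound stocks were 100 mM in DMSO. IC50 came from dose–response plots fitted with Morrison's tight-binding equation. Ki was calculated from IC50 assuming competitive inhibition.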

For test [2], the system named is Trypanosoma brucei brucei. As to the kind of experiment: Antitrypanosomal activity against Trypanosoma brucei brucei Lister 427 blood stream form by Alamar blue assay. It is filed as functional. The conditions noted are these: read-out: ED50 (the source's name). In short, it runs like this:
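Bloodstream-form Lister 427 grown at 37 °C, 5% CO2 in HMI-9 with neomycin pressure (T7 polymerase and tetracycline repressor lines), fetal calf serum 10%, folate not reduced. Exposed to increasing inhibitor concentrations. Viability read by Alamar blue. ED50 taken from dose–response plots. Three separate determinations, each in quadruplicate (n = 12).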

The Ki is a dissociation constant, usually derived from enzyme kinetics or from competition with a known ligand. Take `CC1=Nc2c(N)nc(N)nc2NC1(C)C`: the Ki at Pteridine reductase 1 is 12 µM; in test [1], greater than 35 µM.
With `Nc1nc2[nH]ccc2c(=S)[nH]1`, the Ki on Pteridine reductase 1 was greater than 27 µM; in test [1], greater than 35 µM.
Consider `Nc1cc(NC2CC2)nc(N)n1`, for which the inhibition constant (Ki) is greater than 27 µM on Pteridine reductase 1 and greater than 35 µM in test [1].
Turning to `Nc1cc(SCc2ccccc2)nc(N)n1`, the Ki is 0.6 µM on Pteridine reductase 1 and 3.2 µM in test [1].
As for `Nc1nc2[nH]cc(CCc3ccccc3)c2c(=O)[nH]1`, the Ki on Pteridine reductase 1 was greater than 27 µM.
On to `N#Cc1c(Br)[nH]c2nc(N)[nH]c(=O)c12`, for which the inhibitory constant (Ki) at Pteridine reductase 1 was greater than 27 µM; in test [1], 3.9 µM.
Consider `CCc1ccc(-c2[nH]c3nc(N)[nH]c(=O)c3c2C#N)cc1`, for which the inhibition constant (Ki) was found to be 16.4 µM at Pteridine reductase 1 and 0.5 µM in test [1].
`CC(C)c1nc2nc(N)nc(N)c2nc1C(C)C`: the inhibition constant Ki came to 0.24 µM on Pteridine reductase 1 and 3.3 µM in test [1].
For `N#Cc1c(-c2ccc3c(c2)OCO3)[nH]c2nc(N)[nH]c(=O)c12`, the Ki on Pteridine reductase 1 was found to be 2.6 µM; in test [1], 0.4 µM. Further, the EC50 in test [2] was 123 µM.
`Nc1cc(N)nc(N)n1`: the Ki is greater than 27 µM at Pteridine reductase 1 and greater than 35 µM in test [1].
For the molecule `N#Cc1c[nH]c2nc(N)[nH]c(=O)c12`, the inhibitory constant (Ki) is greater than 27 µM on Pteridine reductase 1 and 5.8 µM in test [1].
Consider `COc1ccc(CSc2cc(N)nc(N)n2)cc1`, for which the inhibition constant (Ki) was 2.7 µM at Pteridine reductase 1 and 18 µM in test [1].
Consider `COc1ccc(-c2[nH]c3nc(N)[nH]c(=O)c3c2C#N)cc1`, for which the values for the Ki (at Pteridine reductase 1; in test [1]) were 3.4 µM and 0.36 µM, respectively. Moreover, the EC50 in test [2] was determined as 274 µM.
In the case of `N#Cc1c(-c2ccccc2)[nH]c2nc(N)[nH]c(=O)c12`, the Ki is greater than 27 µM at Pteridine reductase 1 and 0.71 µM in test [1].
On to `N#Cc1c(-c2cccc(C=O)c2)[nH]c2nc(N)[nH]c(=O)c12`, for which the results for the Ki (on Pteridine reductase 1; in test [1]) were 4.2 µM and 0.29 µM, respectively.
On to `Cc1ccc(Sc2cc(N)nc(N)n2)cc1`, for which the inhibition constant Ki on Pteridine reductase 1 stood at 27 µM; in test [1], 5.4 µM.
Taken in the same sequence, the figures for `Nc1nc(N)c2nc(-c3ccccc3)c(N)nc2n1` were 3.4 µM and 1.2 µM.
For the molecule `Nc1nc2c(c(=O)[nH]1)CC=N2` [7-DEAZAGUANINE], the inhibition constant (Ki) in test [1] was greater than 35 µM.
Consider `CCc1nc(N)nc(N)c1-c1ccc(Cl)cc1` [PYRIMETHAMINE], for which, in test [2], the EC50 was 26.6 µM.
